Experimental findings from ChEMBL document CHEMBL4725486, “Effects of C-Terminal B-Chain Modifications in a Relaxin 3 Agonist Analogue” (ACS Med Chem Lett, 2020) are described below.

The target in assay [1] is Relaxin-3 receptor 2 (Homo sapiens, UniProt Q8TDU9). Briefly: Agonist activity at RXFP4 (unknown origin) stably expressed in CHO cells co-transfected with pCRE assessed as inhibition of forskolin-induced cAMP accumulation measured after 6 hrs by beta-galactosidase reporter gene assay. In kind it is functional, cell-based. In short, it runs like this: (§1)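 Cells were CHO lines expressing RXFP3 or RXFP4, which couple to Gi/o. Agonist action was read as inhibition of forskolin-stimulated cAMP in a reporter gene assay after 6 h stimulation. pEC50 values were pooled from 3–4 independent experiments.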
Relaxin-3 receptor 2, sequence (Q8TDU9 whole entry): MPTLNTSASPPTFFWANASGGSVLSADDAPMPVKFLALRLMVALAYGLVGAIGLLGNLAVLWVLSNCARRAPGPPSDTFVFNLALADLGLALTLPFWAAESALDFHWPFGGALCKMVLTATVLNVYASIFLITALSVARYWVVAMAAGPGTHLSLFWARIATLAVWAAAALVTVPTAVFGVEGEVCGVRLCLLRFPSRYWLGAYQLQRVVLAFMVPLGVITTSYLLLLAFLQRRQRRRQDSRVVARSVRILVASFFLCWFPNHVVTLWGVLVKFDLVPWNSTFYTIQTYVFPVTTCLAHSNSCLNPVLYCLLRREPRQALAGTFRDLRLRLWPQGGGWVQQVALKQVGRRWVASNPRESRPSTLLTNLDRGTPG
On the technique in general: Cyclic AMP is a second messenger, typically raised through Gs and lowered through Gi signalling.

Assay [2] concerns the target T1, Relaxin-3 receptor 1 (Homo sapiens, UniProt Q9NSD7).
T1 sequence (Q9NSD7 whole entry): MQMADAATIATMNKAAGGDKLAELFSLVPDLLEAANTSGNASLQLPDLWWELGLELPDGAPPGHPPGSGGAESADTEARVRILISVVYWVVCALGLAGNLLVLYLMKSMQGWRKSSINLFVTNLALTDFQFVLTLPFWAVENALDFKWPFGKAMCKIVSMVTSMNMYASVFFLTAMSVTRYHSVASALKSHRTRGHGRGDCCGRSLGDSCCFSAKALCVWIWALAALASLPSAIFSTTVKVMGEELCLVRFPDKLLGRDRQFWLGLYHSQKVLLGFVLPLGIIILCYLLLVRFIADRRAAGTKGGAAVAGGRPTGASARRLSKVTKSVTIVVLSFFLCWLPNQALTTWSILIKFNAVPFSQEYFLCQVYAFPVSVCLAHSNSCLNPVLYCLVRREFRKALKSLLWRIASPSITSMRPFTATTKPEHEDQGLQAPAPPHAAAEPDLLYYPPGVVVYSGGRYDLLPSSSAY
Briefly: Displacement of Eu-labeled H3B1-22R from RXFP3 (unknown origin) stably expressed in CHO-K1 cells by competition binding assay. Format: cell-based. In short, it runs like this:
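Competition binding used europium-labeled H3 B1-22R as the labeled ligand on CHO-RXFP3 cells, with peptides as competitors. pKi values were pooled from 3–4 independent experiments.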

In assay [3] the target is T1, Relaxin-3 receptor 1. Description: Agonist activity at RXFP3 (unknown origin) stably expressed in CHO-K1 cells co-transfected with pCRE assessed as inhibition of forskolin-induced cAMP accumulation measured after 6 hrs by beta-galactosidase reporter gene assay. In kind it is functional, cell-based. Summed up:
as §1

SMILES strings stand for the structures.

For the molecule `CC[C@H](C)[C@@H]1NC(=O)[C@H](CCC(=O)O)NC(=O)[C@H](CO)NC(=O)[C@H](CCCCN)NC(=O)[C@H](CO)NC(=O)[C@H](C)NC(=O)CNC(=O)[C@H](Cc2c[nH]c3ccccc23)NC(=O)[C@H](CCCCN)NC(=O)[C@@H](N)CSSC[C@@H](C(=O)NCC(=O)NCC(=O)N[C@@H](CO)C(=O)N[C@@H](CCCNC(=N)N)C(=O)N[C@@H](Cc2c[nH]c3ccccc23)C(=O)O)NC(=O)[C@H]([C@@H](C)O)NC(=O)[C@H](Cc2ccccc2)NC(=O)[C@H]([C@@H](C)CC)NC(=O)[C@H](C(C)C)NC(=O)[C@H](CCCNC(=N)N)NC(=O)[C@H]([C@@H](C)CC)NC(=O)[C@H](Cc2ccccc2)NC(=O)[C@H](CCC(=O)O)NC(=O)[C@H](CCCNC(=N)N)NC(=O)CNC(=O)[C@@H](NC(=O)[C@H](CC(C)C)NC(=O)[C@H](CCCNC(=N)N)NC(=O)[C@@H](NC(=O)CNC(=O)[C@H](Cc2ccc(O)cc2)NC(=O)[C@@H]2CCCN2C(=O)[C@H](C)NC(=O)[C@H](C)NC(=O)[C@H](CCCNC(=N)N)N[C@@H](Cc2c[nH]c3ccccc23)C(=O)O)C(C)C)CSSC[C@@H](C(=O)O)NC(=O)[C@H](CC(C)C)NC(=O)[C@H](CO)NC(=O)[C@H](CO)NC1=O`, the EC50 (as a rule, the concentration giving half of the maximal effect) in assay [1] is 6.92 nM; in assay [3], 6.17 nM. In assay [2], affinity was put at a Ki of 45.7 nM.

On to `CC[C@H](C)[C@@H]1NC(=O)[C@H](CCC(=O)O)NC(=O)[C@H](CO)NC(=O)[C@H](CCCCN)NC(=O)[C@H](CO)NC(=O)[C@H](C)NC(=O)CNC(=O)[C@H](Cc2c[nH]c3ccccc23)NC(=O)[C@H](CCCCN)NC(=O)[C@@H](N)CSSC[C@@H](C(=O)NCC(=O)NCC(=O)N[C@@H](CO)C(=O)N[C@@H](CCCNC(=N)N)C(=O)N[C@@H](Cc2c[nH]c3ccccc23)C(=O)O)NC(=O)[C@H]([C@@H](C)O)NC(=O)[C@H](Cc2ccccc2)NC(=O)[C@H]([C@@H](C)CC)NC(=O)[C@H](C(C)C)NC(=O)[C@H](CCCNC(=N)N)NC(=O)[C@H]([C@@H](C)CC)NC(=O)[C@H](Cc2ccccc2)NC(=O)[C@H](CCC(=O)O)NC(=O)[C@H](CCCNC(=N)N)NC(=O)CNC(=O)[C@@H](NC(=O)[C@H](CC(C)C)NC(=O)[C@H](CCCNC(=N)N)NC(=O)[C@@H](NC(=O)CNC(=O)[C@H](Cc2ccc(O)cc2)NC(=O)[C@@H]2CCCN2C(=O)[C@H](C)NC(=O)[C@H](C)NC(=O)[C@H](CCCNC(=N)N)N[C@H](COC(N)=O)Cc2c[nH]c3ccccc23)C(C)C)CSSC[C@@H](C(=O)O)NC(=O)[C@H](CC(C)C)NC(=O)[C@H](CO)NC(=O)[C@H](CO)NC1=O`, for which the EC50 in assay [1] is 19.5 nM; in assay [3], 6.17 nM. For the same molecule, the Ki – broadly, the dissociation constant of the complex between target and ligand, obtained from inhibition or displacement – in assay [2] was 110 nM.

On to `CC[C@H](C)[C@@H]1NC(=O)[C@H](CCC(=O)O)NC(=O)[C@H](CO)NC(=O)[C@H](CCCCN)NC(=O)[C@H](CO)NC(=O)[C@H](C)NC(=O)CNC(=O)[C@H](Cc2c[nH]c3ccccc23)NC(=O)[C@H](CCCCN)NC(=O)[C@@H](N)CSSC[C@@H](C(=O)NCC(=O)NCC(=O)N[C@@H](CO)C(=O)N[C@@H](CCCNC(=N)N)C(=O)N[C@@H](Cc2c[nH]c3ccccc23)C(=O)O)NC(=O)[C@H]([C@@H](C)O)NC(=O)[C@H](Cc2ccccc2)NC(=O)[C@H]([C@@H](C)CC)NC(=O)[C@H](C(C)C)NC(=O)[C@H](CCCNC(=N)N)NC(=O)[C@H]([C@@H](C)CC)NC(=O)[C@H](Cc2ccccc2)NC(=O)[C@H](CCC(=O)O)NC(=O)[C@H](CCCNC(=N)N)NC(=O)CNC(=O)[C@@H](NC(=O)[C@H](CC(C)C)NC(=O)[C@H](CCCNC(=N)N)NC(=O)[C@@H](NC(=O)CNC(=O)[C@H](Cc2ccc(O)cc2)NC(=O)[C@@H]2CCCN2C(=O)[C@H](C)NC(=O)[C@H](C)NC(=O)[C@H](CCCNC(=N)N)N[C@H](CO)Cc2c[nH]c3ccccc23)C(C)C)CSSC[C@@H](C(=O)O)NC(=O)[C@H](CC(C)C)NC(=O)[C@H](CO)NC(=O)[C@H](CO)NC1=O`, for which the EC50 in assay [1] is 282 nM; in assay [3] it was 13.2 nM. This molecule gave a Ki in assay [2] of 331 nM.

As for `CC[C@H](C)[C@@H]1NC(=O)[C@H](CCC(=O)O)NC(=O)[C@H](CO)NC(=O)[C@H](CCCCN)NC(=O)[C@H](CO)NC(=O)[C@H](C)NC(=O)CNC(=O)[C@H](Cc2c[nH]c3ccccc23)NC(=O)[C@H](CCCCN)NC(=O)[C@@H](N)CSSC[C@@H](C(=O)NCC(=O)NCC(=O)N[C@@H](CO)C(=O)N[C@@H](CCCNC(=N)N)C(=O)N[C@@H](Cc2c[nH]c3ccccc23)C(=O)O)NC(=O)[C@H]([C@@H](C)O)NC(=O)[C@H](Cc2ccccc2)NC(=O)[C@H]([C@@H](C)CC)NC(=O)[C@H](C(C)C)NC(=O)[C@H](CCCNC(=N)N)NC(=O)[C@H]([C@@H](C)CC)NC(=O)[C@H](Cc2ccccc2)NC(=O)[C@H](CCC(=O)O)NC(=O)[C@H](CCCNC(=N)N)NC(=O)CNC(=O)[C@@H](NC(=O)[C@H](CC(C)C)NC(=O)[C@H](CCCNC(=N)N)NC(=O)[C@@H](NC(=O)CNC(=O)[C@H](Cc2ccc(O)cc2)NC(=O)[C@@H]2CCCN2C(=O)[C@H](C)NC(=O)[C@H](C)NC(=O)[C@H](CCCNC(=N)N)N[C@@H](Cc2c[nH]c3ccccc23)C(=O)OC[C@H](NC(C)=O)C(N)=O)C(C)C)CSSC[C@@H](C(=O)O)NC(=O)[C@H](CC(C)C)NC(=O)[C@H](CO)NC(=O)[C@H](CO)NC1=O`, the EC50 was 7.08 nM in assay [1] and 4.37 nM in assay [3]. In addition, the affinity in assay [2], expressed as Ki, was 186 nM.

As for `CC[C@H](C)[C@@H]1NC(=O)[C@H](CCC(=O)O)NC(=O)[C@H](CO)NC(=O)[C@H](CCCCN)NC(=O)[C@H](CO)NC(=O)[C@H](C)NC(=O)CNC(=O)[C@H](Cc2c[nH]c3ccccc23)NC(=O)[C@H](CCCCN)NC(=O)[C@@H](N)CSSC[C@@H](C(=O)NCC(=O)NCC(=O)N[C@@H](CO)C(=O)N[C@@H](CCCNC(=N)N)C(=O)N[C@@H](Cc2c[nH]c3ccccc23)C(=O)O)NC(=O)[C@H]([C@@H](C)O)NC(=O)[C@H](Cc2ccccc2)NC(=O)[C@H]([C@@H](C)CC)NC(=O)[C@H](C(C)C)NC(=O)[C@H](CCCNC(=N)N)NC(=O)[C@H]([C@@H](C)CC)NC(=O)[C@H](Cc2ccccc2)NC(=O)[C@H](CCC(=O)O)NC(=O)[C@H](CCCNC(=N)N)NC(=O)CNC(=O)[C@@H](NC(=O)[C@H](CC(C)C)NC(=O)[C@H](CCCNC(=N)N)NC(=O)[C@@H](NC(=O)CNC(=O)[C@H](Cc2ccc(O)cc2)NC(=O)[C@@H]2CCCN2C(=O)[C@H](C)NC(=O)[C@H](C)NC(=O)[C@H](CCCNC(=N)N)N[C@@H](Cc2c[nH]c3ccccc23)C(N)=O)C(C)C)CSSC[C@@H](C(=O)O)NC(=O)[C@H](CC(C)C)NC(=O)[C@H](CO)NC(=O)[C@H](CO)NC1=O`, the results for the EC50 in assay [1] and in assay [3] were 14.5 nM and 15.8 nM, respectively. Besides, in assay [2], the affinity corresponds to a Ki of 191 nM.
